The target in experiment [1] is T1, Nuclear factor erythroid 2-related factor 2 (Homo sapiens) (UniProt Q16236).
T1 sequence (whole entry): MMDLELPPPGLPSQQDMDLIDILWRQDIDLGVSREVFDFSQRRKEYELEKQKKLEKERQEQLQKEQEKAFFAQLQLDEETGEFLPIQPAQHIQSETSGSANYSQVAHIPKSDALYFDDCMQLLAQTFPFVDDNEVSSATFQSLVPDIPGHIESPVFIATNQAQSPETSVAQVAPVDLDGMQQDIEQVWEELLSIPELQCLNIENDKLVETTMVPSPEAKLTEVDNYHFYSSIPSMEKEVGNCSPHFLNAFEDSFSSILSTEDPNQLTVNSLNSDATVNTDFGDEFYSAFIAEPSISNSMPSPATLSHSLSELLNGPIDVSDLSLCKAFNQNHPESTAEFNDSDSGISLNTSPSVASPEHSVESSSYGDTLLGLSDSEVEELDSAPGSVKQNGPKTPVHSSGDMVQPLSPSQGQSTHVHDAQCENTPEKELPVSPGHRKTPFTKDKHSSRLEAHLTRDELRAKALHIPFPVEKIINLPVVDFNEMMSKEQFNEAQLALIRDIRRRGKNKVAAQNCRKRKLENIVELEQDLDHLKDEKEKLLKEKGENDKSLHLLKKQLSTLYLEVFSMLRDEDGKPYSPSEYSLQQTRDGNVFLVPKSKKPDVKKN
As to the kind of experiment: Activation of NRF2 transcription in human HepG2C8 cells at 10 uM after 6 hrs by luciferase reporter gene assay relative to control. It is filed as cell-based. Put shortly: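 Luciferase reporter in HepG2C8 cells, which are HepG2 stably transfected with an Nrf2 luciferase reporter and grown in MEM. Screened at 10 μM, with dose-response over 2.5−40 μM. Activity expressed as fold of control. tBHQ positive control.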

Experiment [2] deals with T1, Nuclear factor erythroid 2-related factor 2 (Homo sapiens). As to the kind of experiment: Activation of NRF2 transcription in human HepG2C8 cells at 100 uM after 6 hrs by luciferase reporter gene assay relative to control. It is filed as cell-based.
The target of experiment [3] is T2, Acetylcholinesterase (Homo sapiens, UniProt P22303). Nature of the experiment: Inhibition AChE (unknown origin) using ATCI as substrate assessed as hydrolysis of ATCI after 10 mins measured every 1 min for 10 times.
T2 sequence (P22303 whole entry): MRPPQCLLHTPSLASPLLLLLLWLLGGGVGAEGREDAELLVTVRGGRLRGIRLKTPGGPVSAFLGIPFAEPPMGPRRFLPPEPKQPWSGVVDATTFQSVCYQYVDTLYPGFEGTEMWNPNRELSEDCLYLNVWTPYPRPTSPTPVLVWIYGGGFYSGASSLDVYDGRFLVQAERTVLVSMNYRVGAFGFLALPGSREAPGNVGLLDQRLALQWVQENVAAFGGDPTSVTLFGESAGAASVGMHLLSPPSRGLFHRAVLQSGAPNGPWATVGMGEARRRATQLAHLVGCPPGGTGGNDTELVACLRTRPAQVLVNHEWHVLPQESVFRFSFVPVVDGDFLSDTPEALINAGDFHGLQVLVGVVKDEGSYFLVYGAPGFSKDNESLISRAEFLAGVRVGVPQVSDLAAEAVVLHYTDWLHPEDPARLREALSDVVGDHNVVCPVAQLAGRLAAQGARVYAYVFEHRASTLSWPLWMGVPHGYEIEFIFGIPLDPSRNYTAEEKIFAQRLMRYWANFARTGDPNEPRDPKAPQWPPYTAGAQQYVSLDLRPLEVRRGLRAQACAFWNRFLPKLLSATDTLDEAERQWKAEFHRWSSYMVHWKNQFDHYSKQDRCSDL
For experiment [4], the target named is T2, Acetylcholinesterase. Nature of the experiment: Inhibition AChE (unknown origin) using ATCI as substrate assessed as hydrolysis of ATCI at 25 uM measured every 1 min for 10 times. The method in brief:
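Commercial AChE (added as 0.025 U/mL solution) in Tris-HCl (30 mM, pH 8.0) with DTNB (added as 0.26 mM) and ATCI substrate (added as 0.2 mM); 200 μL mixture at room temperature. Thiocholine release read at 405 nm every min, 10 reads; linear slope taken as rate. Screening at 25 μM; galanthamine positive control.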

Experiment [5] deals with T3, Tyrosinase (Homo sapiens) (UniProt P14679).
T3 sequence (whole entry): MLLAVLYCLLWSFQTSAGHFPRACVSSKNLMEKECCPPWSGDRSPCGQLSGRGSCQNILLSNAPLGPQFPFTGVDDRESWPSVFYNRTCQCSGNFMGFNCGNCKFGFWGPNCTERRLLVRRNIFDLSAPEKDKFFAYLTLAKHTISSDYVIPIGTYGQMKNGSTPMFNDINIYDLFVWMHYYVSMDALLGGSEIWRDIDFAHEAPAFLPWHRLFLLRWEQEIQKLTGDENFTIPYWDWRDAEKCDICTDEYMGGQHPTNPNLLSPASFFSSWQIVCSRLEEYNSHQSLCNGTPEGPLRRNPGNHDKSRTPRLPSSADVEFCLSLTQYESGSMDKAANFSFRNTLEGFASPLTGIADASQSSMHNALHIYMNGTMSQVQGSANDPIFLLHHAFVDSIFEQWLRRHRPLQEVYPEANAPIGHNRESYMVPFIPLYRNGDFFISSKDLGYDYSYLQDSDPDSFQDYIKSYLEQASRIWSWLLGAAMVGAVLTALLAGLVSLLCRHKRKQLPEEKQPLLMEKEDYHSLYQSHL
Nature of the experiment: Inhibition of tyrosinase (unknown origin) using L-tyrosine as substrate assessed as oxidation of L-tyrosine at 20 uM after 15 mins. Put shortly:
(§1)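 Tyrosinase at 333 U/mL (stock) in 45 mM sodium phosphate, pH 6.6, with 2 mM L-tyrosine (stock). Incubated 37 °C for 15 min; oxidation read at 492 nm. Screened at 20 μM; dose-response for IC50. Glyasperin C positive control.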

The next experiment deals with T4, Tyrosinase (Homo sapiens, UniProt P14679).
T4 sequence (P14679 whole entry): T3 sequence (whole entry)
Nature of the experiment: Inhibition of tyrosinase (unknown origin) using L-tyrosine as substrate assessed as oxidation of L-tyrosine after 15 mins. Put shortly:
as §1

The test system of another experiment is Influenza A virus. Nature of the experiment: Antiviral activity against Influenza A virus A/WSN/33(H1N1) infected in MDCK cells at 100 uM preincubated with virus for 15 mins followed by cells addition measured at 36 hrs post infection. It is filed as functional, A/WSN/1933(H1N1). The method in brief:
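MDCK canine kidney cells grown in DMEM and infected with influenza A/WSN/33 (H1N1). Compounds screened at 100 μM. Oseltamivir phosphate served as the positive control.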

The subject of experiment [6] is RAW264.7. As to the kind of experiment: Antiinflammatory activity in mouse RAW264.7 cells assessed as inhibition of LPS-induced nitric oxide production after 24 hrs by Griess assay. It counts as functional, cell-based. The conditions noted are these: RAW264.7, 24 h. The method in brief:
(§2)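 RAW264.7 cells plated at 1.2 × 10^5/well in RPMI1640 and co-treated with compound and 1 μg/mL LPS for 24 h. Nitrite in medium read with Griess reagent (sulfanilamide/naphthylethylenediamine, phosphoric acid) after 15 min at 37 °C, absorbance 540 nm. […] Curcumin positive control.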

Experiment [7] concerns SW480. As to the kind of experiment: Inhibition of NFkappaB transcription in human SW480 cells at 10 uM by luciferase reporter gene assay. It is filed as cell-based. Put shortly: (§3)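 SW480 cells (RPMI1640) stably transfected with an NF-κB luciferase reporter. […] MG132 positive control.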
(A reporter such as luciferase makes a cellular process visible.)

Experiment [8] is described as follows: (§4) Inhibition of NFkappaB transcription in human SW480 cells at by luciferase reporter gene assay. It is filed as cell-based. Put shortly: as §3
Experiment [9] deals with SW480. The experiment is described as §4. It is filed as cell-based. The method in brief:
as §3

The target of experiment [10] is T5, Tyrosine-protein phosphatase non-receptor type 1 (Homo sapiens) (UniProt P18031).
T5 sequence (whole entry): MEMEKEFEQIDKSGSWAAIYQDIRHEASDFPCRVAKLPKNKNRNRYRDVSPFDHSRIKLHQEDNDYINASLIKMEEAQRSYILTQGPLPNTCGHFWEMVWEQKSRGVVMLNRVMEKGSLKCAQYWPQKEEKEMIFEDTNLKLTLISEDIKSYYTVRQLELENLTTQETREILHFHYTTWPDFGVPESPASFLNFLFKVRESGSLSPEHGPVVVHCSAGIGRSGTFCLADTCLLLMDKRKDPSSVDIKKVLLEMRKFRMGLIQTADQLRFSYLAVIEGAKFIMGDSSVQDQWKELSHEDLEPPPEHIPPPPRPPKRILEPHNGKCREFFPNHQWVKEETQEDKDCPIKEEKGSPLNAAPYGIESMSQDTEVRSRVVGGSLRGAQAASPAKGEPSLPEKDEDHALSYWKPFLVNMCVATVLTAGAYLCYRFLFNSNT
As to the kind of experiment: Inhibition of recombinant human PTP1B assessed as hydrolysis of p-nitrophenyl phosphate at 25 uM after 30 mins relative to control.

Experiment [11] relates to RAW264.7. As to the kind of experiment: Antiinflammatory activity in mouse RAW264.7 cells assessed as inhibition of LPS-induced nitric oxide production at 10 uM after 24 hrs by Griess assay. It is filed as functional. The conditions noted are these: RAW264.7, 24 h. The method in brief:
as §2

Experiment [12] has as its system RAW264.7. As to the kind of experiment: Antiinflammatory activity in mouse RAW264.7 cells assessed as inhibition of LPS-induced nitric oxide production at 20 uM after 24 hrs by Griess assay. It counts as functional. As to conditions: RAW264.7, 24 h. Put shortly:
as §2
A general note: The Griess reaction detects nitrite, a stable product of nitric oxide.

The source made the active and inactive calls. The calls are words filed in the database; no cut-off is given here.

On to `CC(C)(C)c1cc(O)ccc1O`, for which the fold change (FC) turned out to be 1.51 in experiment [1] and 4.34 in experiment [2].

Regarding `COc1cc2occ(-c3ccc(O)cc3O)c(=O)c2c(O)c1CC=C(C)C`, at Acetylcholinesterase [3], the IC50 – broadly, the point on the concentration scale where inhibition reaches its midpoint – amounted to 9.9 µM. Further, the inhibition (commonly the share of the control response that was lost under treatment) on Acetylcholinesterase [4] came out at 83%.

As to `COc1c(CC=C(C)C)c(O)cc2c1C[C@H](c1ccc(O)cc1O)CO2` [GLYASPERIN C], the inhibition in [5] is above 95%. The IC50 at Tyrosinase stood at 0.177 µM.

The compound `COc1c(CC=C(C)C)c(O)cc2oc(-c3ccc(O)cc3O)cc12` [LICOCOUMARONE] showed an Activity in the experiment on Influenza A virus above 30%. For the same compound, the IC50 is 8.5 µM with RAW264.7 [6] and 5.1 µM in experiment [8]. The inhibition was above 30% with SW480 [7], “Dose-dependent effect” in the experiment on SW480 [9] and above 90% in experiment [10].

For `O=c1c(O)c(-c2ccc(O)cc2)oc2cc(O)cc(O)c12` [KAEMPFEROL], the inhibition in [5] was above 95%. The half-maximal inhibitory concentration (IC50) on Tyrosinase was determined as 1 µM.

For `COc1ccc2c(c1)OC1C2COC2=CC(=O)CCC21O` (stereo unspecified), the inhibition was above 30% with SW480 [7] and “Dose-dependent effect” in the experiment on SW480 [9]. Also, in experiment [8], the IC50 was determined as 16.9 µM. Also, the inhibition entry in experiment [10] was “inactive”.

On to `COc1cc(/C=C/C(=O)CC(=O)/C=C/c2ccc(O)c(OC)c2)ccc1O` [CURCUMIN], for which the inhibition at 10 µM in the experiment with RAW264.7 [11] worked out at 12%. Also, in the experiment on RAW264.7 [12], the inhibition at 20 µM was determined as 53%. Moreover, the half-inhibitory concentration (IC50) in the experiment on RAW264.7 [6] came to 19.1 µM.

In the experiment with Influenza A virus, `COc1c2c(cc(O)c1CC=C(C)C)OCC(c1ccc(O)cc1O)=C2` yielded an Activity above 30%. Moreover, the fold change (FC) in [1] worked out at 4.7. In the experiment with RAW264.7 [11], the inhibition at 10 µM is above 50%. In addition, the IC50 in the experiment with RAW264.7 [6] was 8.1 µM. Also, the inhibition entry in [5] was “inactive”.

(Values after ChEMBL document CHEMBL3808312, “Bioactive Constituents of Glycyrrhiza uralensis (Licorice): Discovery of the Effective Components of a Traditional Herbal Medicine” (J Nat Prod, 2016).)
